Substrate in data set [1]: CC(C)=CCC/C(C)=C\CC/C(C)=C\Cc1c(O)cc(O)cc1-c1cc2ccc(O)cc2o1
In words: (§1) Activity at human recombinant PTP1B. The essentials:
(§2)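 Recombinant human PTP1B (0.1 μg) incubated with 2 mM p-NPP in 50 mM citrate pH 6.0, 0.1 M NaCl, 1 mM EDTA, 1 mM DTT, with or without inhibitor. Incubation 37 °C for 30 min, stopped with 10 M NaOH. p-Nitrophenol read by absorbance at 405 nm, corrected for nonenzymatic p-NPP hydrolysis without enzyme. Values are mean ± SD of triplicates.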

Substrate in data set [2]: CC(C)=CCC/C(C)=C/Cc1c(O)cc(O)cc1-c1cc2ccc(O)cc2o1
The data set is described as §1. The essentials:
as §2

Substrate in data set [3]: CC(C)=CCC/C(C)=C/Cc1c(O)ccc2cc(-c3cc(O)cc(O)c3CC=C(C)C)oc12
Described as §1. The essentials:
as §2

Substrate in data set [4]: CC(C)=CCc1c(O)cc(C(=O)[C@H]2[C@@H](c3c(O)ccc(C(=O)/C=C/c4ccc(O)cc4O)c3O)C=C(C)C[C@@H]2c2ccc(O)cc2O)cc1O
The description is as §1. The essentials:
as §2

Substrate in data set [5]: CC(C)=CCc1c(O)cc(C(=O)[C@H]2[C@@H](c3c(O)ccc(C(=O)/C=C/c4ccc(O)cc4)c3O)C=C(C)C[C@@H]2c2ccc(O)cc2)cc1O
Described as §1. The essentials: as §2

Substrate in data set [6]: CC(C)=CCc1c(O)cc(C(=O)[C@H]2[C@@H](c3c(O)ccc(C(=O)/C=C/c4ccc(O)cc4)c3O)C=C(C)C[C@@H]2c2ccc(O)cc2O)cc1O
Described as §1. The method, boiled down: as §2

B1: Tyrosine-protein phosphatase non-receptor type 1 (Homo sapiens), P18031 (protein)
chain: MEMEKEFEQIDKSGSWAAIYQDIRHEASDFPCRVAKLPKNKNRNRYRDVSPFDHSRIKLHQEDNDYINASLIKMEEAQRSYILTQGPLPNTCGHFWEMVWEQKSRGVVMLNRVMEKGSLKCAQYWPQKEEKEMIFEDTNLKLTLISEDIKSYYTVRQLELENLTTQETREILHFHYTTWPDFGVPESPASFLNFLFKVRESGSLSPEHGPVVVHCSAGIGRSGTFCLADTCLLLMDKRKDPSSVDIKKVLLEMRKFRMGLIQTADQLRFSYLAVIEGAKFIMGDSSVQDQWKELSHEDLEPPPEHIPPPPRPPKRILEPHNGKCREFFPNHQWVKEETQEDKDCPIKEEKGSPLNAAPYGIESMSQDTEVRSRVVGGSLRGAQAASPAKGEPSLPEKDEDHALSYWKPFLVNMCVATVLTAGAYLCYRFLFNSNT
The Km is the substrate concentration at which the rate is half of its maximum. Usually Vmax stands for the top rate of the reaction or transport when substrate is in excess. Take B1: the Km is 3170 µM in data set [1]; 1250 µM in data set [2]; 2080 µM in data set [3]; 2810 µM in data set [4]; 1190 µM in data set [5]; 1640 µM in data set [6]. Moreover, the maximum rate (Vmax) was determined as 5.49 µM/min in data set [1]; 6.58 µM/min in data set [2]; 5.78 µM/min in data set [3]; 5.41 µM/min in data set [4]; 6.71 µM/min in data set [5]; 5.95 µM/min in data set [6].

Source of the values: ChEMBL document CHEMBL1156122, “Protein tyrosine phosphatase 1B inhibitors isolated from Morus bombycis” (Bioorg Med Chem Lett, 2009).
